Reference: ChEMBL document CHEMBL4033661, “Small molecules inhibit STAT3 activation, autophagy, and cancer cell anchorage-independent growth” (Bioorg Med Chem, 2017)
Values belong to the molecule of their own block, whether it stands above or below them. Active and inactive are the calls of the source. No cut-off for these calls is given here.

Experiments:
[1] = target: T1, Maternal embryonic leucine zipper kinase (Homo sapiens, UniProt Q14680); assay: Inhibition of MELK in human MDA-MB-231 cells assessed as upregulation of p53-dependent p21WAF1/CIP1 expression at 5 uM by Western blot method; type: cell-based; conditions: TDE = time-dependent effect
Summary of the method: (§1)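 Cells were treated at 5 µM over 48 h. Total lysates were made in RIPA with protease/phosphatase inhibitors, 30 µg protein was run on 10% SDS-PAGE and moved to nitrocellulose. Primary antibodies were applied overnight at 4 °C, then IRDye 800 anti-mouse or Alexa Fluor 680 anti-rabbit secondaries for 1 h at RT, with infrared imaging. Actin served as loading control. Band changes are given as percent of control, mean ± SD, n = 2.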
Target sequence in this assay (Q14680 whole entry, looked up): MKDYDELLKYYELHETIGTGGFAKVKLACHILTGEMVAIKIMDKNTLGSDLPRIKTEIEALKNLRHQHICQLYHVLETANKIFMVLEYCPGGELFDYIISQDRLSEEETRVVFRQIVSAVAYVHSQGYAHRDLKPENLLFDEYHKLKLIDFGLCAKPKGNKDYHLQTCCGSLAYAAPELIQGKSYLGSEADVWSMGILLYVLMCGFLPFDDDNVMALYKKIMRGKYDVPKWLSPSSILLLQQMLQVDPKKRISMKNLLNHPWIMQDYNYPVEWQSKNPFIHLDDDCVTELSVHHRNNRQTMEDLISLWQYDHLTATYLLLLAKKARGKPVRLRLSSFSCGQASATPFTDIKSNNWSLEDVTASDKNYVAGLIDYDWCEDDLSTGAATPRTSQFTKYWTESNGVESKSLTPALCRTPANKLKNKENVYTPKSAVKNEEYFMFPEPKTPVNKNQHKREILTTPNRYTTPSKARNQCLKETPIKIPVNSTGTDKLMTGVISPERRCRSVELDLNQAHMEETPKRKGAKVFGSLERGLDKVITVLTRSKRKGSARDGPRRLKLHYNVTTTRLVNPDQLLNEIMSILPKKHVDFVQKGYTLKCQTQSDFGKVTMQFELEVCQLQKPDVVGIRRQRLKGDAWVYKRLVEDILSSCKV

[2] = target: T1, Maternal embryonic leucine zipper kinase; assay: Inhibition of MELK in human MDA-MB-468 cells assessed as decrease in p53 phosphorylation at Ser15 residue at 5 uM by Western blot method; type: cell-based; conditions: TDE = time-dependent effect; summary of the method: as §1
Target sequence in this assay (Q14680 whole entry, looked up): as above

[3] = target: Signal transducer and activator of transcription 3 (Homo sapiens) (UniProt P40763); assay: Inhibition of [gamma32P]-ATP labelled DNA binding to STAT3 dimer (unknown origin) at 5 uM after 4 hrs by electrophoretic mobility shift assay
Summary of the method: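 STAT3 consensus oligonucleotide was 5'-labeled with [γ-32P]ATP using polynucleotide kinase. Nuclear protein (2 µg) was incubated with probe for 30 min on ice in 10 mM Tris, 50 mM KCl, 1 mM DTT, 50 µM EDTA, 50 ng/µL poly(dI-dC), pH 7.5. Samples were run on a 4% native polyacrylamide gel in Tris-glycine-EDTA, then the gel was dried and autoradiographed.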

[4] = target: Signal transducer and activator of transcription 3 (Homo sapiens) (UniProt P40763); assay: Inhibition of STAT3 phosphorylation in human MDA-MB-468 cells assessed as down regulation of survivin level at 5 uM up to 48 hrs by Western blot method; type: cell-based; summary of the method: as §1
[5] = target: T1, Maternal embryonic leucine zipper kinase; assay: Inhibition of MELK in human MDA-MB-468 cells assessed as decrease in cyclin A2 level at 5 uM measured over 48 hrs by Western blot method; type: cell-based; summary of the method: as §1
Target sequence in this assay (Q14680 whole entry, looked up): as above

[6] = target: RAC-alpha serine/threonine-protein kinase (Homo sapiens) (UniProt P31749); assay: Inhibition of Akt phosphorylation in human MDA-MB-468 cells by Western blot method; type: cell-based
[7] = target: Signal transducer and activator of transcription 3 (Homo sapiens) (UniProt P40763); assay: Inhibition of STAT3 at Tyr705 in human MDA-MB-231 cells at 5 uM after 8 hrs by Western blot method; type: cell-based
[8] = target: Signal transducer and activator of transcription 3 (Homo sapiens) (UniProt P40763); assay: Inhibition of STAT3 phosphorylation at Tyr705 in human MDA-MB-468 cells at 5 uM measured at 4 hrs by Western blot method; type: cell-based
[9] = target: Signal transducer and activator of transcription 3 (Homo sapiens) (UniProt P40763); assay: Inhibition of STAT3 phosphorylation in human MDA-MB-468 cells assessed as down regulation of Bcl-XL level at 5 uM up to 48 hrs by Western blot method; type: cell-based; summary of the method: as §1
[10] = target: Signal transducer and activator of transcription 3 (Homo sapiens) (UniProt P40763); assay: Inhibition of STAT3 at Tyr705 in human MDA-MB-468 cells at 5 uM after 8 hrs by Western blot method; type: cell-based
[11] = target: T1, Maternal embryonic leucine zipper kinase; assay: Inhibition of MELK in human MDA-MB-231 cells assessed as decrease in cyclin A2 level at 5 uM measured over 48 hrs by Western blot method; type: cell-based; summary of the method: as §1
Target sequence in this assay (Q14680 whole entry, looked up): as above

[12] = target: Signal transducer and activator of transcription 3 (Homo sapiens) (UniProt P40763); assay: Inhibition of STAT3 phosphorylation in human MDA-MB-231 cells assessed as downregulation of survivin level at 5 uM up to 48 hrs by Western blot method; type: cell-based; summary of the method: as §1
[13] = target: Signal transducer and activator of transcription 3 (Homo sapiens) (UniProt P40763); assay: Inhibition of STAT3 phosphorylation at Tyr705 in human MDA-MB-231 cells at 5 uM measured at 4 hrs by Western blot method; type: cell-based
[14] = target: Signal transducer and activator of transcription 3 (Homo sapiens) (UniProt P40763); assay: Inhibition of STAT3 phosphorylation in human MDA-MB-231 cells assessed as downregulation of Bcl-XL level at 5 uM up to 48 hrs by Western blot method; type: cell-based; summary of the method: as §1
[15] = target: T1, Maternal embryonic leucine zipper kinase; assay: Inhibition of MELK in human MDA-MB-468 cells assessed as upregulation of p53-dependent p21WAF1/CIP1 expression at 5 uM by Western blot method; type: cell-based; conditions: TDE = time-dependent effect; summary of the method: as §1
Target sequence in this assay (Q14680 whole entry, looked up): as above

MDA-MB-231 [16] = assay: Cytotoxicity against human MDA-MB-231 cells assessed as cell growth inhibition after 3 days by MTT assay; type: functional, cell-based; conditions: MDA-MB-231, 72 h
Summary of the method: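 MDA-MB-231 cells (10^4/well) in DMEM with 10% FBS at 37 °C, 5% CO2 were plated overnight, then exposed to compounds at the indicated concentrations or 1% DMSO control for 3 d. MTT (5 mg/mL stock) was added for 2 h. Absorbance was read at 570 nm with a 630 nm reference. Values are mean ± SD, n = 3.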

[17] = target: T1, Maternal embryonic leucine zipper kinase; assay: Inhibition of MELK (unknown origin)
Target sequence in this assay (Q14680 whole entry): as the sequence (Q14680 whole entry, looked up) above

[18] = target: Signal transducer and activator of transcription 3 (Homo sapiens) (UniProt P40763); assay: Inhibition of STAT3 in human MDA-MB-231 cells assessed as decrease in autophagic flux by measuring accumulation of LC3B-2 level at 5 uM after 4 hrs in presence of bafilomycin A by Western blot method; type: cell-based
Summary of the method: (§2)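 Cells were exposed for 4 h to 5 µM compound, DMSO vehicle, or 1% O2 as hypoxic autophagy control. Bafilomycin A1 (100 nM) was added 4 h before harvest. Lysis was in NP40 buffer with protease/phosphatase inhibitors, then 16,300g spin for 15 min at 4 °C, SDS-PAGE and PVDF transfer. Blots were probed overnight at 4 °C with anti-LC3B (1:3000), then HRP secondary (1:10,000) for 2 h, with ECL detection of LC3B-I and LC3B-II.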

MDA-MB-231 [19] = assay: Cytotoxicity against human MDA-MB-231 cells assessed as inhibition of anchorage-independent colony formation on soft agar after 10 days by crystal violet staining based assay; type: functional, cell-based; conditions: MDA-MB-231, 240 h
Summary of the method: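 Base layer 0.5% agar, top layer 0.3% agar containing the cells, both in DMEM with 10% FBS. Feeding medium held compound at the indicated concentrations or 1% DMSO and was changed twice weekly for 10 d at 37 °C, 5% CO2. Colonies were stained with 0.005% crystal violet and counted under a dissecting microscope. Values are mean ± SE of six fields from two independent samples.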

[20] = target: Tyrosine-protein kinase JAK3 (Homo sapiens) (UniProt P52333); assay: Inhibition of JAK3 (unknown origin) at 20 uM
Angiopoietin-1 receptor = Angiopoietin-1 receptor (Homo sapiens, UniProt Q02763); assay: Inhibition of TIE2/TEK (unknown origin)
[21] = target: Tyrosine-protein kinase BTK (Homo sapiens, UniProt Q06187); assay: Inhibition of BTK (unknown origin)
[22] = target: Megakaryocyte-associated tyrosine-protein kinase (Homo sapiens, UniProt P42679); assay: Inhibition of CTK/MATK (unknown origin)
Insulin receptor = Insulin receptor (Homo sapiens, UniProt P06213); assay: Inhibition of IR (unknown origin)
[23] = target: Tyrosine-protein kinase JAK2 (Homo sapiens) (UniProt O60674); assay: Inhibition of JAK2 (unknown origin) at 20 uM
[24] = target: T1, Maternal embryonic leucine zipper kinase; assay: Inhibition of MELK (unknown origin) at 20 uM relative to control
Target sequence in this assay (Q14680 whole entry, looked up): as above

[25] = target: Tyrosine-protein kinase Fer (Homo sapiens, UniProt P16591); assay: Inhibition of FER (unknown origin)
[26] = target: Calcium/calmodulin-dependent protein kinase type II subunit gamma (Homo sapiens, UniProt Q13555); assay: Inhibition of CaMK2gamma (unknown origin)
[27] = target: Signal transducer and activator of transcription 3 (Homo sapiens) (UniProt P40763); assay: Inhibition of STAT3 in human MDA-MB-468 cells assessed as decrease in autophagic flux by measuring accumulation of LC3B-2 level at 5 uM after 4 hrs in presence of bafilomycin A by Western blot method; type: cell-based; summary of the method: as §2
[28] = target: Tyrosine-protein kinase Lyn (Homo sapiens, UniProt P07948); assay: Inhibition of LYN B (unknown origin)
[29] = target: Tyrosine-protein kinase JAK1 (Homo sapiens) (UniProt P23458); assay: Inhibition of JAK1 (unknown origin) at 20 uM
[30] = target: Calcium/calmodulin-dependent protein kinase type II subunit delta (Homo sapiens, UniProt Q13557); assay: Inhibition of CaMK2delta (unknown origin)
[31] = target: Receptor tyrosine-protein kinase erbB-4 (Homo sapiens, UniProt Q15303); assay: Inhibition of ERBB4/HER4 (unknown origin)
[32] = target: Calcium/calmodulin-dependent protein kinase type 1 (Homo sapiens, UniProt Q14012); assay: Inhibition of CaMK1alpha (unknown origin)
[33] = target: Fibroblast growth factor receptor 1 (Homo sapiens, UniProt P11362); assay: Inhibition of FGFR1 (unknown origin)
MDA-MB-468 = assay: Effect on p53 levels in human MDA-MB-468 cells at 5 uM up to 48 hrs by Western blot method; type: functional, cell-based; summary of the method: as §1
[34] = target: Tyrosine-protein kinase Blk (Homo sapiens, UniProt P51451); assay: Inhibition of BLK (unknown origin)
[35] = target: Tyrosine-protein kinase CSK (Homo sapiens, UniProt P41240); assay: Inhibition of CSK (unknown origin)
[36] = target: Cytoplasmic tyrosine-protein kinase BMX (Homo sapiens, UniProt P51813); assay: Inhibition of BMX/ETK (unknown origin)
Sequence of Cytoplasmic tyrosine-protein kinase BMX (P51813 whole entry): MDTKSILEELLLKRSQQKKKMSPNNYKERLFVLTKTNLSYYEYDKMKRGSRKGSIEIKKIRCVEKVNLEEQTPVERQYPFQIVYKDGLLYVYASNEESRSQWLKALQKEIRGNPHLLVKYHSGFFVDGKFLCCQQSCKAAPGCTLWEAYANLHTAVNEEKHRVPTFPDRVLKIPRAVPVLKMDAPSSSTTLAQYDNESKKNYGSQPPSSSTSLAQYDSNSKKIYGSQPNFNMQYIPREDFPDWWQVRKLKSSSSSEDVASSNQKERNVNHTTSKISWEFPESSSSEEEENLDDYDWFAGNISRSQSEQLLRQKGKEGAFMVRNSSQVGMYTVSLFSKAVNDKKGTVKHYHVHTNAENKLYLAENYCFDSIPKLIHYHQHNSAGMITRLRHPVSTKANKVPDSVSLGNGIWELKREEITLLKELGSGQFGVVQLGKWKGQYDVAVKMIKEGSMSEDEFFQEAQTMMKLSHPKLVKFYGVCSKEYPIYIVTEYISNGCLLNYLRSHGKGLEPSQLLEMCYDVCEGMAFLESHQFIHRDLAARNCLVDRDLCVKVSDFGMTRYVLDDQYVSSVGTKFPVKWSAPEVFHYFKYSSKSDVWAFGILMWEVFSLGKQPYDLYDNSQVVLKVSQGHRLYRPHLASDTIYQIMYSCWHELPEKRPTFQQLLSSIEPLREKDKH

Sequence of Signal transducer and activator of transcription 3 (Homo sapiens) (P40763 whole entry): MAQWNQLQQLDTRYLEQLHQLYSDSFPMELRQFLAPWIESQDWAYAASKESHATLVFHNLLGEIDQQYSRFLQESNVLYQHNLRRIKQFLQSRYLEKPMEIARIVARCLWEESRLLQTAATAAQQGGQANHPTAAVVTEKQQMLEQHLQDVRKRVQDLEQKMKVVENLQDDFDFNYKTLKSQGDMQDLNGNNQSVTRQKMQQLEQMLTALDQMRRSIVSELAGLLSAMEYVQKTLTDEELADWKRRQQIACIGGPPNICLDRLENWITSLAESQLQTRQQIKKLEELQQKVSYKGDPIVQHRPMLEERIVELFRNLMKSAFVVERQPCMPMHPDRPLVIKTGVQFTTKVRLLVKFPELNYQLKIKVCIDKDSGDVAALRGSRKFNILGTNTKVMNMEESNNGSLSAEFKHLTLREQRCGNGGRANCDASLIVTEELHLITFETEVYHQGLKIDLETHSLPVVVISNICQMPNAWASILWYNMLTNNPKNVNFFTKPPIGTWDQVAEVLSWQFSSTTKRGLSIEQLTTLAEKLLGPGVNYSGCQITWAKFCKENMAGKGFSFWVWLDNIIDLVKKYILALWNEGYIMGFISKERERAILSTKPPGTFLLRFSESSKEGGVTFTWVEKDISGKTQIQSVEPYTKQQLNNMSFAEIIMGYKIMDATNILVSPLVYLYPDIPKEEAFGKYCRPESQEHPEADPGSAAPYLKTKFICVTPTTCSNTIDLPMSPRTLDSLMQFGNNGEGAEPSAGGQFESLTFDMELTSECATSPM
Sequence of RAC-alpha serine/threonine-protein kinase (Homo sapiens) (P31749 whole entry): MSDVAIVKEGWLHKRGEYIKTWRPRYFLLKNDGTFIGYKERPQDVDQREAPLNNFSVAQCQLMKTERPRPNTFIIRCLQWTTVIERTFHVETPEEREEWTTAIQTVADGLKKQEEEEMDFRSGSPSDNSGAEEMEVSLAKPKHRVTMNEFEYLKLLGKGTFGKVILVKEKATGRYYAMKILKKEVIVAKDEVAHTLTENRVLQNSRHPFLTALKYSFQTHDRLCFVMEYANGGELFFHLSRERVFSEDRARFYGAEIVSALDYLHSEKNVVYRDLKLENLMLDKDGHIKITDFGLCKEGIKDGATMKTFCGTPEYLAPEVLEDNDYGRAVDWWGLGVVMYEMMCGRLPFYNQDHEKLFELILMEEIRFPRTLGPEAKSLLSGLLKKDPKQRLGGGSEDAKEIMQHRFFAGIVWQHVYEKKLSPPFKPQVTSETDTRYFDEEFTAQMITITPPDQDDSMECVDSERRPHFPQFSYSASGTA
Sequence of Calcium/calmodulin-dependent protein kinase type 1 (Q14012 whole entry): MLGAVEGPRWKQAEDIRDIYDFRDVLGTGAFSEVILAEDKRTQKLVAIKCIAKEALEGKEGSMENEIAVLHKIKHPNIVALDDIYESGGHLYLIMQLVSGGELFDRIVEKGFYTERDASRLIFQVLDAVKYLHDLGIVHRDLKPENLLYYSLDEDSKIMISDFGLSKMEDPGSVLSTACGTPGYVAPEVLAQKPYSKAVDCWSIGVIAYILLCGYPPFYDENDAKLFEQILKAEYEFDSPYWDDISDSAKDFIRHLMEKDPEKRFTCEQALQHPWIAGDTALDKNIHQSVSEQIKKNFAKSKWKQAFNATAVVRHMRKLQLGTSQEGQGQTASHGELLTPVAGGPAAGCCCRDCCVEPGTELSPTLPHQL
Sequence of Megakaryocyte-associated tyrosine-protein kinase (P42679 whole entry): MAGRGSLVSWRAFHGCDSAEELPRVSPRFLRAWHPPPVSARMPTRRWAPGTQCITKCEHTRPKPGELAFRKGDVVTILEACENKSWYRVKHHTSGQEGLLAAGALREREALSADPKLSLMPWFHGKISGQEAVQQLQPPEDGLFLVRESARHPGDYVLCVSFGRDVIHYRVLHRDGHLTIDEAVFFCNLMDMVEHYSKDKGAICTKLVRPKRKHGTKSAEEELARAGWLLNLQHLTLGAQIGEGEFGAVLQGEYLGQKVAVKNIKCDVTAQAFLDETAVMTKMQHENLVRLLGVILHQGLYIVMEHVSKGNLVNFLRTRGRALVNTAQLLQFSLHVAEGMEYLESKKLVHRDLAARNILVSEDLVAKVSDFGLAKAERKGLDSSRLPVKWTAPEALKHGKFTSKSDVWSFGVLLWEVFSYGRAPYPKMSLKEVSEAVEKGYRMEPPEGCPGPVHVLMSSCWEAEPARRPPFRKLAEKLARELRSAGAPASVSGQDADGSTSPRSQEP
Sequence of Angiopoietin-1 receptor (Q02763 whole entry): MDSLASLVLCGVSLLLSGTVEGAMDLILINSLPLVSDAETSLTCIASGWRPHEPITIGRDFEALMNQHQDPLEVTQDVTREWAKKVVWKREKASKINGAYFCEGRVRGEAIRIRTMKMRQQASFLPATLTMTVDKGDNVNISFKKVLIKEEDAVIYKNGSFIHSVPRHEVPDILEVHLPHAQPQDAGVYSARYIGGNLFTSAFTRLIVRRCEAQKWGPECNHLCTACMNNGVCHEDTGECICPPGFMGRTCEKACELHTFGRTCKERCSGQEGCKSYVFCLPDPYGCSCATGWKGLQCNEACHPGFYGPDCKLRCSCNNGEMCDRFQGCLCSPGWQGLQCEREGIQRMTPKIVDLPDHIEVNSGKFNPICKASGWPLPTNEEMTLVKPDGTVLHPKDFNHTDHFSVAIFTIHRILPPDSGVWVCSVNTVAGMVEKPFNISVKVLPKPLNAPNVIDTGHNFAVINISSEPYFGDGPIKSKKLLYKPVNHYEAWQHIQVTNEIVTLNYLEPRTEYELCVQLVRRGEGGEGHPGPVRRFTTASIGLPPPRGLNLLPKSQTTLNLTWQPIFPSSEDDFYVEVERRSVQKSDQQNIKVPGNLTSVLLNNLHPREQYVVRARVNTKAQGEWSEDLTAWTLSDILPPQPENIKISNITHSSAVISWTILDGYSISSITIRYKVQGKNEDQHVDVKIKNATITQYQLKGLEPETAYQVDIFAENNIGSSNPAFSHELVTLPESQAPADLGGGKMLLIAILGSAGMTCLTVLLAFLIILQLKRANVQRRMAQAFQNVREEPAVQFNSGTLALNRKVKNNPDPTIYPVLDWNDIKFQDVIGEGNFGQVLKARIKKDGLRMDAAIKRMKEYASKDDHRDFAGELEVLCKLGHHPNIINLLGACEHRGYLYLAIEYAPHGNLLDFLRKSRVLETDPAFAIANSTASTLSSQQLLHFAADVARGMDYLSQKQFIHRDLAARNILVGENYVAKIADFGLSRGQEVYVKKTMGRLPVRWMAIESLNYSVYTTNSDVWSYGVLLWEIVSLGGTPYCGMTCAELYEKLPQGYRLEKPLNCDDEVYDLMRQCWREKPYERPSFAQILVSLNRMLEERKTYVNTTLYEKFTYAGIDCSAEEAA

inhibition [1]: Tde | inhibition [2]: Tde | inhibition [3]: Active | inhibition [5]: Active | inhibition [6]: inactive | inhibition [7]: inactive | inhibition [8]: Active | inhibition [9]: Active | inhibition [10]: inactive | inhibition [11]: Active | inhibition [13]: Active | inhibition [14]: Active | inhibition [15]: Tde
SMILES: CCN(CC)CCCC(C)Nc1nc(/C=C/c2ccccc2)nc2cc(Cl)ccc12 (stereo not drawn)
inhibition [4]: Active | inhibition [12]: Active

SMILES: CC1CCN(c2nc(/C=C/c3ccccc3)nc3ccccc23)CC1
IC50 (MDA-MB-231 [16]): > 10 µM

IC50 [17]: 3.5 µM
SMILES: Nc1ccc2nc(/C=C/c3ccc(C(F)(F)F)cc3)nc(NCCCN3CCOCC3)c2c1

SMILES: CCN(CC)CCNc1nc(/C=C/c2ccc(Cl)cc2)nc2cc3ccccc3cc12
IC50 (MDA-MB-231 [16]): < 10 µM

SMILES: C(=C\c1nc(N2CCCC2)c2ccccc2n1)/c1ccccc1
IC50 (MDA-MB-231 [16]): < 10 µM

IC50 [17]: 2.1 µM
SMILES: CCN(CC)CCCCNc1nc(/C=C/c2c(Cl)cc(Cl)cc2Cl)nc2ccc(N)cc12

inhibition [18]: Active | inhibition [20]: inactive | IC50 (Angiopoietin-1 receptor): 1.8 µM | IC50 [21]: 6.7 µM | inhibition [1]: Tde | inhibition [2]: Tde | IC50 [22]: 14.7 µM | IC50 (Insulin receptor): > 100 µM | inhibition [23]: inactive | inhibition [24]: > 98% | IC50 [25]: 42.7 µM | IC50 [26]: 9.2 µM | inhibition [27]: Active | inhibition [5]: Active | IC50 [28]: 10.5 µM | inhibition [29]: inactive | IC50 [30]: 9.1 µM | inhibition [6]: inactive | inhibition [7]: inactive | inhibition [8]: Active | IC50 [31]: 23.9 µM | inhibition [9]: Active | IC50 [32]: 6.9 µM | inhibition [10]: inactive | IC50 [17]: 1.4 µM | IC50 [33]: 9 µM | inhibition [11]: Active | IC50 [34]: 8.8 µM | inhibition [13]: Active | inhibition [14]: Active | inhibition [15]: Tde | IC50 [35]: > 100 µM | IC50 [36]: 1.9 µM
SMILES: CCN(CC)CCCC(C)Nc1nc(/C=C/c2c(Cl)cc(Cl)cc2Cl)nc2ccc(N)cc12 (stereo not drawn)
IC50 (MDA-MB-231 [19]): 3 to 7 µM | IC50 (MDA-MB-231 [16]): 2 µM | inhibition [4]: Active | Activity (MDA-MB-468): inactive | inhibition [12]: Active
